# Results published in ChEMBL document CHEMBL1125724, “Potential anti-AIDS agents. Synthesis and antiviral activity of naphthalenesulfonic acid derivatives against HIV-1 and HIV-2” (1991).
# Key:
# [1] = target: Human immunodeficiency virus type 1 reverse transcriptase (Human immunodeficiency virus 1) (UniProt Q72547); assay: Compound tested for % inhibition of cell-free HIV-1 Reverse Transcriptase at a concentration of 505 uM
# Outline: (§1)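 HIV-1 RT came from disrupted, partially purified, concentrated virions. Reaction ran 30 min at 37 °C in 50 mM Tris-HCl pH 8.4 with 2 mM DTT, 100 mM KCl, 10 mM MgCl2, 0.1% Triton X-100, [methyl-3H]dTTP (1 µCi, 30 Ci/mmol), poly(rA)·oligo(dT) template and compound. It was stopped with 5% TCA, and precipitate was filter-collected and scintillation-counted. Variation was at most 10%.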
# [2] = target: Human immunodeficiency virus type 1 protease (Human immunodeficiency virus 1) (UniProt Q72874); assay: Compound tested for % inhibition of giant cell formation at a concentration of 101 uM
# Outline: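 MOLT-4 cells were co-cultured 24 h with an equal number of HUT-78/HTLV-III_B cells in the presence of compound. Giant (syncytial) cells were counted microscopically and inhibition of giant cell formation was scored.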
# MT4 [3] = assay: Cell viability at a concentration of 0.8(0.8) ug/mL (uM).; format: functional, Homo sapiens
# MT4 [4] = assay: Compound tested for its inhibition of HIV-1 induced cytopathogenicity in MT-4 cells.; format: functional; details: Homo sapiens, read-out: ED50 (the source's name)
# Outline: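 MT-4 cells infected with HIV-1 (HTLV-III_B) at MOI 0.02 and incubated 4 days with a range of compound concentrations. Viable cells were counted by MTT. ED50 is the 50% antiviral dose from inhibition of virus-induced cytopathogenicity, given as the mean of two separate experiments.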
# MT4 [5] = assay: Compound tested for its ability to reduce viability of mock-infected MT-4 cells.; format: functional; details: Homo sapiens, read-out: CD50 (the source's name)
# Outline: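 Mock-infected MT-4 cells were incubated 4 days with a range of compound concentrations, and viability was read by MTT. CD50 is the 50% cytotoxic dose from reduced viability, given as the mean of two separate experiments.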
# MT4 [6] = assay: Compound was evaluated for inhibitory effect against MT-4 cells of HIV-2 at a concentration of 100(101) ug/mL (uM).; format: functional, Homo sapiens
# Outline: (§2)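 HIV-2 (ROD strain) infected MT-4 cells at multiplicity of infection 0.02, incubated with a range of compound concentrations for 4 days. Viable cells counted by MTT method. Per-concentration inhibition of virus-induced cytopathogenicity; values are means of two separate experiments.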
# MT4 [7] = assay: Compound tested for its inhibition of HIV-2 induced cytopathogenicity in MT-4 cells.; format: functional; details: Homo sapiens, read-out: ED50 (the source's name)
# Outline: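 MT-4 cells infected with HIV-2 (ROD) at MOI 0.02 and incubated 4 days with a range of compound concentrations. Viable cells were counted by MTT. ED50 is the dose giving 50% inhibition of virus-induced cytopathogenicity, given as the mean of two separate experiments.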
# MT4 [8] = assay: Compound was evaluated for inhibitory effect against MT-4 cells of HIV-2 at a concentration of 20(20.2) ug/mL (uM).; format: functional, Homo sapiens; outline: as §2
# [9] = target: Human immunodeficiency virus type 1 reverse transcriptase (Human immunodeficiency virus 1) (UniProt Q72547); assay: Compound tested for % inhibition of cell-free HIV-1 Reverse Transcriptase at a concentration of 4 uM; outline: as §1
# MT4 [10] = assay: Cell viability at a concentration of 4(4) ug/mL (uM).; format: functional, Homo sapiens
# MT4 [11] = assay: Compound was evaluated for inhibitory effect against MT-4 cells of HIV-2 at a concentration of 0.8(0.8) ug/mL (uM).; format: functional, Homo sapiens; outline: as §2
# MT4 [12] = assay: Compound was evaluated for inhibitory effect against MT-4 cells of HIV-2 at a concentration of 4(4) ug/mL (uM).; format: functional, Homo sapiens; outline: as §2
# MT4 [13] = assay: Compound was evaluated for inhibitory effect against MT-4 cells of HIV-1 at a concentration of 0.8(0.8) ug/mL (uM).; format: functional, Homo sapiens
# Outline: (§3)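 HIV-1 (HTLV-III_B) infected MT-4 cells at multiplicity of infection 0.02, incubated with a range of compound concentrations for 4 days. Viable cells counted by MTT method. Per-concentration inhibition of virus-induced cytopathogenicity; values are means of two separate experiments.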
# MT4 [14] = assay: Cell viability at a concentration of 100(1.1) ug/mL (uM).; format: functional, Homo sapiens
# MT4 [15] = assay: Compound was evaluated for inhibitory effect against MT-4 cells of HIV-1 at a concentration of 20(20.2) ug/mL (uM).; format: functional, Homo sapiens; outline: as §3
# MT4 [16] = assay: Cell viability at a concentration of 20(20.2) ug/mL (uM).; format: functional, Homo sapiens
# [17] = target: Human immunodeficiency virus type 1 reverse transcriptase (Human immunodeficiency virus 1) (UniProt Q72547); assay: Compound tested for % inhibition of cell-free HIV-1 Reverse Transcriptase at a concentration of 20.2 uM.; outline: as §1
# MT4 [18] = assay: Compound was evaluated for inhibitory effect against MT-4 cells of HIV-1 at a concentration of 100(101) ug/mL (uM).; format: functional, Homo sapiens; outline: as §3
# MT4 [19] = assay: Compound was evaluated for inhibitory effect against MT-4 cells of HIV-1 at a concentration of 4(4) ug/mL (uM).; format: functional, Homo sapiens; outline: as §3
# [20] = target: Human immunodeficiency virus type 1 reverse transcriptase (Human immunodeficiency virus 1) (UniProt Q72547); assay: Inhibitory dose at a concentration 505 uM cell-free HIV-1 Reverse Transcriptase
# Outline: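 HIV-1 RT from disrupted, partially purified and concentrated virions. 37 °C for 30 min in 50 mM Tris-HCl pH 8.4, 2 mM DTT, 100 mM KCl, 10 mM MgCl₂, 0.1% Triton X-100, 1 µCi [methyl-³H]dTTP, 0.01 unit poly(rA)·oligo(dT). Stopped with 5% TCA; precipitate collected on glass-fiber filters and counted by scintillation. Means of two experiments; variation ≤10%.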
# MT4 [21] = assay: Compound was evaluated for inhibitory effect against MT-4 cells of HIV-2 at a concentration of 20(33.4) ug/mL (uM).; format: functional, Homo sapiens; outline: as §2
# MT4 [22] = assay: Compound was evaluated for inhibitory effect against MT-4 cells of HIV-1 at a concentration of 100(167) ug/mL (uM).; format: functional, Homo sapiens; outline: as §3
# MT4 [23] = assay: Compound was evaluated for inhibitory effect against MT-4 cells of HIV-1 at a concentration of 20(33.4) ug/mL (uM).; format: functional, Homo sapiens; outline: as §3
# [24] = target: Human immunodeficiency virus type 1 reverse transcriptase (Human immunodeficiency virus 1) (UniProt Q72547); details: 6.7 uM
# [25] = target: Human immunodeficiency virus type 1 reverse transcriptase (Human immunodeficiency virus 1) (UniProt Q72547)
# MT4 [26] = assay: Compound was evaluated for inhibitory effect against MT-4 cells of HIV-2 at a concentration of 4(6.7) ug/mL (uM).; format: functional, Homo sapiens; outline: as §2
# MT4 [27] = assay: Cell viability at a concentration of 4(6.7) ug/mL (uM).; format: functional, Homo sapiens
# MT4 [28] = assay: Cell viability at a concentration of 20(33.4) ug/mL (uM).; format: functional, Homo sapiens
# MT4 [29] = assay: Compound was evaluated for inhibitory effect against MT-4 cells of HIV-1 at a concentration of 0.8(1.3) ug/mL (uM).; format: functional, Homo sapiens; outline: as §3
# [30] = target: Human immunodeficiency virus type 1 reverse transcriptase (Human immunodeficiency virus 1) (UniProt Q72547); details: 33.4 uM
# MT4 [31] = assay: Compound was evaluated for inhibitory effect against MT-4 cells of HIV-2 at a concentration of 0.8(1.3) ug/mL (uM).; format: functional, Homo sapiens; outline: as §2
# MT4 [32] = assay: Compound was evaluated for inhibitory effect against MT-4 cells of HIV-1 at a concentration of 4(6.7) ug/mL (uM).; format: functional, Homo sapiens; outline: as §3
# MT4 [33] = assay: Cell viability at a concentration of 100(167) ug/mL (uM).; format: functional, Homo sapiens
# MT4 [34] = assay: Cell viability at a concentration of 0.8(1.3) ug/mL (uM).; format: functional, Homo sapiens
# MT4 [35] = assay: Compound was evaluated for inhibitory effect against MT-4 cells of HIV-2 at a concentration of 100(167) ug/mL (uM).; format: functional, Homo sapiens; outline: as §2
smiles,measurement,setting,value
O=S(=O)([O-])c1cc(NS(=O)(=O)c2ccc(-c3ccc(S(=O)(=O)Nc4cc(S(=O)(=O)[O-])c5cccc(S(=O)(=O)[O-])c5c4)cc3)cc2)cc2c(S(=O)(=O)[O-])cccc12.[Na+].[Na+].[Na+].[Na+],inhibition,[1],100%
same,inhibition,[2],100%
same,Cell viability,MT4 [3],1
same,EC50,MT4 [4],42 µg/mL
same,CC50,MT4 [5],> 100 µg/mL
same,Inhibition,MT4 [6],94%
same,EC50,MT4 [7],43 µg/mL
same,Inhibition,MT4 [8],9%
same,inhibition,[9],0%
same,Cell viability,MT4 [10],0
same,Inhibition,MT4 [11],0%
same,Inhibition,MT4 [12],1%
same,Inhibition,MT4 [13],0%
same,Cell viability,MT4 [14],0
same,Inhibition,MT4 [15],8%
same,Cell viability,MT4 [16],0
same,inhibition,[17],0%
same,Inhibition,MT4 [18],100%
same,Inhibition,MT4 [19],1%
same,ID50,[20],370 µg/mL
CCCCCCCCCCCCCCCC(=O)Nc1cc(S(=O)(=O)O)cc2cc(S(=O)(=O)O)cc(O)c12,Inhibition,MT4 [21],12%
same,EC50,MT4 [4],42 µg/mL
same,CC50,MT4 [5],> 100 µg/mL
same,Inhibition,MT4 [22],100%
same,Inhibition,MT4 [23],7%
same,EC50,MT4 [7],40 µg/mL
same,inhibition,[24],9%
same,ID50,[25],50 µg/mL
same,Inhibition,MT4 [26],3%
same,Cell viability,MT4 [27],0
same,Cell viability,MT4 [28],1
same,Inhibition,MT4 [29],5%
same,inhibition,[30],4%
same,Inhibition,MT4 [31],6%
same,Inhibition,MT4 [32],0%
same,Cell viability,MT4 [33],0
same,Cell viability,MT4 [34],0
same,Inhibition,MT4 [35],100%
